The source made the active and inactive calls. The calls are words filed in the database; no cut-off is given here.
Assays:
[1] = system: L1210; assay: Cytotoxicity against mouse L1210 cells; format: functional, cell-based
[2] = Half life in human plasma at 1 ug/mL at pH 7 by HPLC analysis; format: ADME, cell-free
[3] = system: L1210; assay: Antitumor activity against mouse L1210 cells xenografted in DBA/2J mouse assessed as mean survival days at 300 ug/kg, ip administered on day 1, 5 and 9 relative to control; format: functional
[4] = Fraction unbound in human plasma incubated over 48 hrs; format: ADME, cell-free
[5] = system: L1210; assay: Antitumor activity against mouse L1210 cells xenografted in DBA/2J mouse assessed as disease cure at 300 […], ip administered on day 1, 5 and 9 measured up to 250 days; format: functional, organism-based
[6] = system: L1210; assay: Antitumor activity against mouse L1210 cells xenografted in DBA/2J mouse assessed as mean survival days at 1000 ug/kg, ip administered on day 1, 5 and 9 relative to control; format: functional
[7] = system: Nucleic Acid; assay: Binding affinity to w794 DNA assessed as DNA alkylation by cell-free assay; format: nucleic-acid assay
[8] = Chemical stability of the compound in 1:1 of TFA/CH2Cl2-4N HCl/EtOAc solution up to 72 hrs; format: physicochemical; details: buffer
[9] = system: L1210; assay: Antitumor activity against mouse L1210 cells xenografted in DBA/2J mouse assessed as mean survival days at 3000 ug/kg, ip administered on day 1, 5 and 9 relative to control; format: functional
[10] = system: L1210; assay: Antitumor activity against mouse L1210 cells xenografted in DBA/2J mouse assessed as disease cure at 9000 […], ip administered on day 1, 5 and 9 measured up to 250 days; format: functional, organism-based
[11] = system: L1210; assay: Antitumor activity against mouse L1210 cells xenografted in DBA/2J mouse assessed as disease cure at 3000 […], ip administered on day 1, 5 and 9 measured up to 250 days; format: functional, organism-based
[12] = system: L1210; assay: Antitumor activity against mouse L1210 cells xenografted in DBA/2J mouse assessed as disease cure at 1000 […], ip administered on day 1, 5 and 9 measured up to 250 days; format: functional, organism-based
[13] = Drug degradation in phosphate buffer assessed as cleavage over 4 weeks; format: physicochemical; details: 672 h
[14] = system: L1210; assay: Antitumor activity against mouse L1210 cells xenografted in DBA/2J mouse assessed as mean survival days at 9000 ug/kg, ip administered on day 1, 5 and 9 relative to control; format: functional
[15] = Half life in calf serum at 2 uM by RP-HPLC analysis; format: ADME, cell-free, Bos taurus; details: cattle
[16] = system: L1210; assay: Antitumor activity against mouse L1210 cells xenografted in DBA/2J mouse assessed as mean survival days at 500 ug/kg, ip administered on day 1, 5 and 9 relative to control; format: functional
In short: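 Syngeneic L1210 cells (1 × 10⁶) given ip to B6D2F1 mice on day 0. Ten mice per group, randomised to vehicle control or treatment. Compound given in 100% DMSO ip on days 1, 5 and 9, with daily monitoring. T/C = total survival days of treated group ÷ total survival days of control × 100.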

[17] = system: L1210; assay: Antitumor activity against mouse L1210 cells xenografted in DBA/2J mouse assessed as mean survival days at 60 ug/kg, ip administered on day 1, 5 and 9 relative to control; format: functional
[18] = system: L1210; assay: Antitumor activity against mouse L1210 cells xenografted in DBA/2J mouse assessed as disease cure at 500 […], ip administered on day 1, 5 and 9 measured up to 250 days; format: functional, organism-based
[19] = system: L1210; assay: Antitumor activity against mouse L1210 cells xenografted in DBA/2J mouse assessed as disease cure at 100 […], ip administered on day 1, 5 and 9 measured up to 250 days; format: functional, organism-based
[20] = system: L1210; assay: Antitumor activity against mouse L1210 cells xenografted in DBA/2J mouse assessed as disease cure at 60 […], ip administered on day 1, 5 and 9 measured up to 250 days; format: functional, organism-based
[21] = system: L1210; assay: Antitumor activity against mouse L1210 cells xenografted in DBA/2J mouse assessed as mean survival days at 100 ug/kg, ip administered on day 1, 5 and 9 relative to control; format: functional
[22] = system: L1210; assay: Antitumor activity against mouse L1210 cells xenografted in DBA/2J mouse assessed as disease cure at 250 […], ip administered on day 1, 5 and 9 measured up to 250 days; format: functional, organism-based
[23] = system: L1210; assay: Antitumor activity against mouse L1210 cells xenografted in DBA/2J mouse assessed as mean survival days at 250 ug/kg, ip administered on day 1, 5 and 9 relative to control; format: functional
[24] = Drug degradation in NaHCO3/1:1 of THF:H2O solution assessed as hydrolysis after 2 hrs; format: physicochemical; details: NaHCO3 in 1:1 THF:H2O solution; read-out: Drug degradation
[25] = Drug degradation in 1:1 of TFA/CH2Cl2-4N HCl/EtOAc solution assessed as cleavage of Boc protecting group; format: physicochemical; details: buffer
[26] = Chemical stability of the compound in Et3N/CH2Cl2 solution after 48 hrs; format: physicochemical
[27] = Drug degradation in MeOH after 24 hrs in presence of 100 equiv BnNH2; format: physicochemical
[28] = Drug degradation in NaHCO3/1:1 of THF:H2O solution assessed as hydrolysis after 48 hrs; format: physicochemical; details: NaHCO3 in 1:1 THF:H2O solution; read-out: Drug degradation
[29] = Chemical stability of the compound in Et3N/CH2Cl2 solution after 24 hrs; format: physicochemical
[30] = Drug degradation in NaHCO3/1:1 of DMF:H2O solution assessed as hydrolysis after 48 hrs; format: physicochemical; details: NaHCO3 in 1:1 DMF:H2O solution; read-out: Drug degradation
[31] = Chemical stability of the compound in DMAP/CH2Cl2 solution after 2 hrs; format: physicochemical
[32] = Chemical stability of the compound in 1:1 of TFA/CH2Cl2-4N HCl/EtOAc solution for 48 hrs; format: physicochemical; details: buffer
[33] = Chemical stability of the compound in NaHCO3/THF solution after 2 hrs; format: physicochemical
[34] = Drug degradation in DMAP/CH2Cl2 solution assessed as hydrolysis after 48 hrs; format: physicochemical; details: read-out: Drug degradation
[35] = Chemical stability in THF after 48 hrs in presence of 100 equiv BnSH and BnOH; format: physicochemical
In short: (§1)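 Compound exposed to 100 equiv each of BnSH and BnOH in MeOH or THF at 23 °C for 48 h and monitored for cleavage.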

[36] = Chemical stability of the compound in NaHCO3/THF solution after 24 hrs; format: physicochemical
[37] = Drug degradation in NaHCO3/MeOH solution assessed as hydrolysis after 2 hrs; format: physicochemical; details: read-out: Drug degradation
[38] = Chemical stability in THF after 24 hrs in presence of BnNH2; format: physicochemical
[39] = Chemical stability in MeOH after 48 hrs in presence of 100 equiv BnSH and BnOH; format: physicochemical; in short: as §1
[40] = Drug degradation in NaHCO3/THF solution assessed as hydrolysis after 48 hrs; format: physicochemical; details: read-out: Drug degradation
[41] = Drug degradation in NaHCO3/1:1 of THF:H2O solution assessed as hydrolysis after 24 hrs; format: physicochemical; details: NaHCO3 in 1:1 THF:H2O solution; read-out: Drug degradation
[42] = Drug degradation in NaHCO3/MeOH solution assessed as hydrolysis after 48 hrs; format: physicochemical; details: read-out: Drug degradation
[43] = Drug degradation in NaHCO3/1:1 of DMF:H2O solution assessed as hydrolysis after 2 hrs; format: physicochemical; details: NaHCO3 in 1:1 DMF:H2O solution; read-out: Drug degradation
[44] = Chemical stability of the compound in Et3N/CH2Cl2 solution after 2 hrs; format: physicochemical
[45] = Chemical stability of the compound in DMAP/CH2Cl2 solution after 24 hrs; format: physicochemical
[46] = Drug degradation in NaHCO3/1:1 of DMF:H2O solution assessed as hydrolysis after 24 hrs; format: physicochemical; details: NaHCO3 in 1:1 DMF:H2O solution; read-out: Drug degradation
[47] = Drug degradation in NaHCO3/MeOH solution assessed as hydrolysis after 24 hrs; format: physicochemical; details: read-out: Drug degradation

Work on `COc1c(O)c2c(c3cc(C(=O)N4CCc5c4c(O)c(OC)c4[nH]c(C(=O)N6C[C@@H]7C[C@]78C6=CC(=O)c6[nH]cc(C)c68)cc54)[nH]c13)CCN2C(N)=O` yielded an IC50 [1] of 0.02 nM.

For `CCN(CC)c1ccc2cc(C(=O)Nc3ccc4[nH]c(C(=O)N5C[C@@H](CCl)c6c5cc(OC(=O)Nc5ccccc5)c5[nH]cc(C)c65)cc4c3)oc2c1` [CARZELESIN], the half-life at 1 ug/mL [2] was < 1 h.

With `O=C1Nc2cccc3c4c(cc(c23)O1)N(C(=O)c1cc2cc(NC(=O)c3cc5ccccc5[nH]3)ccc2[nH]1)C[C@H]4CCl` the T/C [3] was 140%, the fraction unbound at 48 h [4] was 0.05 and the Activity [5] was “inactive”. For the same compound, the T/C [6] was >275%, the Activity [7] was “inactive” and the Stability [8] was “Stable”. For the same compound, the T/C [9] was >310%, the Activity [10] was “Active” and the Activity [11] was “inactive”. For the same compound, the IC50 [1] was 6.6 nM, the Activity [12] was “inactive” and the Drug degradation [13] was “Not Active”. The T/C [14] was >980%.

`Nc1cccc2c1C(=O)C=C1N(C(=O)c3cc4cc(NC(=O)c5cc6ccccc6[nH]5)ccc4[nH]3)CC3CC123` (racemic) gave an IC50 [1] of 0.21 nM.

With `Br.COC(=O)c1c(C)[nH]c2c(OC(=O)N3CCN(C)CC3)cc3c(c12)[C@H](CBr)CN3C(=O)c1cc2cc(OC)c(OC)c(OC)c2[nH]1` [PIBROZELESIN HYDROBROMIDE] the half-life at 2 µM [15] was 20 h.

With `O=C1Nc2cccc3c4c(cc(c23)O1)N(C(=O)c1cc2cc(NC(=O)c3cc5ccccc5[nH]3)ccc2[nH]1)C[C@@H]4CCl` the IC50 [1] was 40 nM.

In the case of `O=C(Nc1ccc2[nH]c(C(=O)N3C[C@@H](CCl)c4c3cc(O)c3ccccc43)cc2c1)c1cc2ccccc2[nH]1` [SECO-CBI-INDOLE], the T/C [16] is reported as 17%, the T/C [17] is reported as 197% and the Activity [18] is reported as “inactive”. For the same compound, the Activity [19] was “inactive”, the Activity [20] was “inactive” and the T/C [21] was 36%. The Activity [22] was “inactive” and the T/C [23] was 21%.

With `CC(C)(C)OC(=O)N1C[C@@H](CCl)c2c1cc1c3c(cccc23)NC(=O)O1` the degraded at 2 h [24] was < 4%, the Drug degradation [25] was “Active” and the Stability [26] was “Stable”. For the same compound, the Drug degradation [27] was “Active”, the degraded at 48 h [28] was 9% and the Stability [29] was “Stable”. For the same compound, the degraded at 48 h [30] was 19%, the Stability [31] was “Stable” and the Stability [32] was “Stable”. For the same compound, the Stability [33] was “Stable”, the degraded at 48 h [34] was 12% and the Stability [35] was “Stable”. The Stability [36] was “Stable”, the degraded at 2 h [37] was 18% and the IC50 [1] was 4900 nM. The Stability [38] was “Stable”, the Stability [39] was “Stable” and the degraded at 48 h [40] was 7%. For the same compound, the degraded at 24 h [41] was 4%, the degraded at 48 h [42] was 100% and the degraded at 2 h [43] was 7%. The Stability [44] was “Stable”, the Stability [45] was “Stable” and the degraded at 24 h [46] was 12%. It also gave a degraded at 24 h [47] of 74%.

`CC(C)(C)OC(=O)N1C[C@H](CCl)c2c1cc1c3c(cccc23)NC(=O)O1` gave an IC50 [1] of 5800 nM.

Reference: ChEMBL document CHEMBL2150954, “A novel, unusually efficacious duocarmycin carbamate prodrug that releases no residual byproduct” (J Med Chem, 2012)
